Assay results as given in publication PMC9122571 (RSC Advances, 2020).

How the values were obtained:
[1] = DPPH radical scavenging assay
Outline: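 Test compound dissolved in DMSO and diluted in ethanol; a series of concentrations mixed with 2 mL DPPH solution (3.94 mg per 100 mL anhydrous ethanol). Kept 30 min at room temperature in the dark, then A519 read. Scavenging calculated as % of (Acontrol − Asample)/Acontrol. Vitamin C served as reference.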

A549 cells [2] = assay: In vitro cytotoxicity, MTT assay; format: cell-based, human; conditions: 48 h
Outline: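 A549 cells (DMEM, 10% FBS, penicillin/streptomycin, 37 °C, 5% CO2) seeded at 5 × 10³ per well and left overnight. Exposed 48 h to test compound at 6.25–200 μM. MTT (0.5 mg mL−1 in DMEM) added for 4 h; formazan dissolved in DMSO; A490 read. Viability taken as % of (ODtest − ODblank)/(ODcontrol − ODblank); means ± SD.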

A549 cells [3] = assay: Cell viability after H2O2 induced oxidative stress; format: cell-based, human; conditions: A549, 24 h pretreatment at 3.125–100 μM, then 800 μM H2O2 for 4 h
Outline: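 A549 cells in DMEM with 10% FBS and penicillin/streptomycin at 37 °C, 5% CO2, pretreated with test compound for 24 h, then given 800 μM H2O2 for 4 h. Untreated and H2O2-only groups run alongside. Viability by MTT (0.5 mg mL−1, 4 h, DMSO solubilisation, A490) as % of (ODtest − ODblank)/(ODcontrol − ODblank). n = 4; ANOVA with LSD post hoc test.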

Structure (SMILES) | free radical scavenging effect compared with vitamin C [1] | viability of A549 cells (A549 cells [2]; concentration ≤200 μM) | also measured
COc1cnc(NS(=O)(=O)c2ccc(NC(=O)/C=C\c3ccc(O)c(O)c3)cc2)nc1 [CASMD, (Z)-3-(3,4-Dihydroxyphenyl)-N-(4-(N-(5-methoxypyrimidin-2-yl)sulfamoyl)phenyl)acrylamide] | higher | not significantly decreased | viability of A549 cells (A549 cells [2]; concentration ≤100 μM): not significantly decreased
O=C(/C=C\c1ccc(O)c(O)c1)Nc1ccc(S(=O)(=O)Nc2ncccn2)cc1 [CASDZ, (Z)-3-(3,4-Dihydroxyphenyl)-N-(4-(N-pyrimidin-2-ylsulfamoyl)phenyl)acrylamide] | higher | not significantly decreased | growth of A549 cells (A549 cells [2]; concentration of 200 μM): significantly inhibits
COc1cnc(NS(=O)(=O)c2ccc(NC(=O)/C=C\c3ccc(OC(C)=O)c(OC(C)=O)c3)cc2)nc1 [ACASMD, (Z)-4-(3-(4-(N-(5-Methoxypyrimidin-2yl)sulfamoyl)phenylamino)-3-oxoprop-1-enyl)-1,2-phenylene diacetate] |  | not significantly decreased | 
CC(=O)Oc1ccc(/C=C\C(=O)Nc2ccc(S(N)(=O)=O)cc2)cc1OC(C)=O [ACASN, (Z)-4-(3-Oxo-3-(4-sulfamoylphenylamino)prop-1-enyl)-1,2-phenylene diacetate] |  | not significantly decreased | 
CC(=O)Oc1ccc(/C=C\C(=O)Nc2ccc(S(=O)(=O)Nc3ncccn3)cc2)cc1OC(C)=O [ACASDZ, (Z)-4-(3-Oxo-3-(4-(N-pyrimidin-2ylsulfamoyl)phenylamino)prop-1-enyl)-1,2-phenylene diacetate] |  | not significantly decreased | 
O=C(O)/C=C/c1ccc(O)c(O)c1 [Caffeic acid] |  |  | prevention of 800 μM H2O2 induced decrease in cell viability (A549 cells [3]): could not prevent
O=C1O[C@H]([C@@H](O)CO)C(O)=C1O [Vitamin C] |  |  | prevention of 800 μM H2O2 induced decrease in cell viability (A549 cells [3]): could not prevent
NS(=O)(=O)c1ccc(NC(=O)/C=C\c2ccc(O)c(O)c2)cc1 [CASN, (Z)-3-(3,4-Dihydroxyphenyl)-N-(4-sulfamoylphenyl)acrylamide] | higher | not significantly decreased | 
